The nature of series [1]: Protein binding in methicillin-sensitive Staphylococcus aureus ATCC 29213-infected neutropenic ICR mouse serum at 6 µg/ml by HPLC. The settings on record: read-out: PB (converted).
In a further series the test system is Staphylococcus aureus. As to the kind of experiment: Antimicrobial activity against hospital-acquired methicillin-resistant Staphylococcus aureus isolate 152 infected in neutropenic ICR mouse assessed as change in bacterial load after 24 hrs. Format: functional. The method, boiled down:
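Female ICR mice (~25 g) made neutropenic with cyclophosphamide 150 and 100 mg/kg ip, 4 and 1 days before infection. Each thigh inoculated im with 0.1 ml of ~10^7 CFU/ml from an overnight subculture. Tigecycline sc (0.2 ml) given 2 h later as single or multiple doses of 1.56–50 mg/kg, 1.56–400 mg/kg/day, 3 mice/group. Saline-injected controls. Thighs harvested at 24 h, homogenized in saline, plated on blood agar; log10 CFU change vs 0-h controls.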

The nature of series [2]: Plasma protein binding in mouse. The series is classed as ADME, cell-free. To be noted: read-out: PPB (converted).
Series [3] is described as follows: r2 for fT>MIC in community acquired methicillin-resistant Staphylococcus aureus isolate 144-infected neutropenic ICR mouse.
The nature of series [4]: r2 for fCmax/MIC in community acquired methicillin-resistant Staphylococcus aureus isolate 144-infected neutropenic ICR mouse.
Series [5] is described as follows: Elimination half life in neutropenic ICR mouse infected with methicillin-sensitive Staphylococcus aureus ATCC 29213 at 50 mg/kg, sc by HPLC. The series is classed as ADME, organism-based. Also noted: dose 50 mg/kg, route subcutaneous. The settings on record: in vivo, read-out: beta t1/2 (converted). A digest of the protocol:
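Neutropenic female ICR mice (cyclophosphamide 150 and 100 mg/kg ip, 4 days and 1 day before inoculation), both thighs inoculated im with ~10^7 CFU/ml of ATCC 29213. Single sc doses of 50, 25, 12.5 or 6.25 mg/kg. Cardiac blood taken from groups of six at 8–12 times over 0.5–24 h. Serum measured by HPLC (linear 0.05–5 µg/ml). Two-compartment fit by nonlinear least squares; AUC by trapezoidal rule.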

Series [6] can be described thus: Protein binding in methicillin-sensitive Staphylococcus aureus ATCC 29213-infected neutropenic ICR mouse serum at 1.5 µg/ml by HPLC. The settings on record: read-out: PB (converted).

As for `CN(C)c1cc(NC(=O)CNC(C)(C)C)c(O)c2c1C[C@H]1C[C@H]3[C@H](N(C)C)C(O)=C(C(N)=O)C(=O)[C@@]3(O)C(O)=C1C2=O` [TIGECYCLINE], the fraction unbound is 0.069 in series [1], 0.188 in series [2] and 0.173 in series [6]. The log10CFU/ml with Staphylococcus aureus is 1.8. Further, the r2 in series [3] is reported as 0.552%; in series [4], 0.77. The half-life in series [5] was 7.36 h.
